One assay concerns GRK6. To be noted: ref previous study of the α9 peptide (Baameur et al. 2010); cited from earlier work.
The target of the next assay is GRK5 (Homo sapiens, UniProt P34947). Briefly: GRK5 phosphorylation of light-activated rhodopsin. The class given is biochemical.
In assay [1] the test system is PKA site pS-262 of the β2AR in WT-β2AR cells. As to the kind of experiment: Intact-cell PKA site phosphorylation of the β2AR. The assay is classed as cell-based. Conditions: 100 μM, 20 min pretreatment, 20 nM ISO. The method, boiled down:
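HEK293 cells stably expressing FLAG-β2AR (2–4 pmol/mg) on poly-L-lysine; 20 min with 100 μM TAT-tagged peptide, TAT or DMSO, then 20 nM ISO in 0.1 mM ascorbate/1 mM thiourea pH 7, or carrier, 5 min at 37 °C. Lysates on 12 % SDS-PAGE, immunoblot anti-pS262, reprobed anti-C-tail for normalisation. ≥4 experiments in duplicate, % of control.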

A further assay deals with adenylyl cyclase (AC). As to the kind of experiment: Adenylyl cyclase activity in membranes from WT-β2AR cells. The assay is classed as biochemical. To be noted: 100 μM peptide, 10 min, 30 °C.
For assay [2], the system named is GRK site pS-(355,356) of the β2AR in WT-β2AR cells. As to the kind of experiment: Intact-cell GRK site phosphorylation of the β2AR. To be noted: 100 μM, 20 min pretreatment, 20 nM ISO. The class given is cell-based.

Square brackets hold non-standard residues; d marks the D form. Peptide text beside a SMILES is read from it. Nle = CCCC[C@H](N)C(=O)O

Chain of GRK5 (P34947 whole entry): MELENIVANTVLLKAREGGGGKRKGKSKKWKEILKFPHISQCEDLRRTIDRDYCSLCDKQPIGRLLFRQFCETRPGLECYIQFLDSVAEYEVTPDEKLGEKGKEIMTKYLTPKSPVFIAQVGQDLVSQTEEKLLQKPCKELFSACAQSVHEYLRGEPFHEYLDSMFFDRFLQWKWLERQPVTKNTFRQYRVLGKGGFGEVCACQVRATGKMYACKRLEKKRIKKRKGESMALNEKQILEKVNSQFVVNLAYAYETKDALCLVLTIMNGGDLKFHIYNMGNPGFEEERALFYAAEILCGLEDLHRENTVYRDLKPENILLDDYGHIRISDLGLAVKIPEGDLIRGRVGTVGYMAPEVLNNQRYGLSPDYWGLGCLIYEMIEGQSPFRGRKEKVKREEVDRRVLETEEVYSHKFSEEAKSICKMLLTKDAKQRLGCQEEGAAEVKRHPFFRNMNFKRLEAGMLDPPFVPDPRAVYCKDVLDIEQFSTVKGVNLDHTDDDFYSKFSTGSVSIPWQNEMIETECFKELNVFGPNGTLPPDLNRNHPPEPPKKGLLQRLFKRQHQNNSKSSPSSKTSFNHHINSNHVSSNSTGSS

As to `CCCC[C@H](NC(=O)[C@H](CO)NC(C)=O)C(=O)N[C@@H](Cc1ccccc1)C(=O)N[C@@H](Cc1ccccc1)C(=O)N[C@@H](CC(=O)O)C(=O)N[C@@H](CCCNC(=N)N)C(=O)N[C@@H](Cc1ccccc1)C(=O)N[C@@H](CC(C)C)C(=O)N[C@@H](CCC(N)=O)C(=O)N[C@@H](Cc1c[nH]c2ccccc12)C(=O)N[C@@H](CCCCN)C(=O)N[C@@H](Cc1c[nH]c2ccccc12)C(=O)N[C@@H](CC(C)C)C(=O)N[C@@H](CCC(=O)O)C(=O)N[C@@H](CCCNC(=N)N)C(N)=O` [α9 (164–178)] (Ac-S[Nle]FFDRFLQWKWLER-NH2), the “Inhibition of GRK6 (previous study)” value in the assay with GRK6 is “no inhibition”. Further, inhibition against GRK5 was half-maximal at 15.9 ± 4.3 µM (IC50). For the same compound, on GRK5 (read-out: % Inhibition (100 μM) of GRK5 phosphorylation of rhodopsin), the inhibition at 100 µM turned out to be 89%.
In the case of `CC(=O)NCC(=O)N[C@@H](CCCNC(=N)N)C(=O)N[C@@H](CCCCN)C(=O)N[C@@H](CCCCN)C(=O)N[C@@H](CCCNC(=N)N)C(=O)N[C@@H](CCCNC(=N)N)C(=O)N[C@@H](CCC(N)=O)C(=O)N[C@@H](CCCNC(=N)N)C(=O)N[C@@H](CCCNC(=N)N)C(=O)N[C@@H](CCCNC(=N)N)C(=O)N1CCC[C@H]1C(=O)N1CCC[C@H]1C(=O)N[C@@H](CCC(N)=O)C(N)=O` [TAT], the “Effect on PKA site (S262) phosphorylation of the β2AR in intact cells” value in assay [1] is on record as “did not inhibit”. The “Effect on ISO-stimulated AC activity” value in the assay with adenylyl cyclase (AC) (1 μM ISO) was “without effect”. Moreover, the “Effect on FSK-stimulated AC activity” value in the assay with adenylyl cyclase (AC) (20 μM FSK) was “without effect”. Further, the “Effect on GRK phosphorylation of β2AR in intact cells” value in assay [2] is recorded as “did not inhibit”.

Usually IC50 stands for the concentration that inhibits the measured activity by half. For orientation: inhibition means the relative decrease from the control value, in per cent.

Source of the values: publication PMC4269301 (International journal of peptide research and therapeutics, 2014).
